Measurements reported in PMC5892705 (Science signaling, 2017).
Where two headings read alike, the source gives them in different places. One block for each compound: values may come before it.

Columns and labels:
rat V2R = settings: read-out: Ki at rat V2R; ref Chini et al.([38]); cited from earlier work
human OTR = molecular target: T1, human OTR (Homo sapiens, UniProt P30559); settings: read-out: Ki at human OTR; ref Chini et al.([38]); cited from earlier work
T1 sequence (P30559 1-389): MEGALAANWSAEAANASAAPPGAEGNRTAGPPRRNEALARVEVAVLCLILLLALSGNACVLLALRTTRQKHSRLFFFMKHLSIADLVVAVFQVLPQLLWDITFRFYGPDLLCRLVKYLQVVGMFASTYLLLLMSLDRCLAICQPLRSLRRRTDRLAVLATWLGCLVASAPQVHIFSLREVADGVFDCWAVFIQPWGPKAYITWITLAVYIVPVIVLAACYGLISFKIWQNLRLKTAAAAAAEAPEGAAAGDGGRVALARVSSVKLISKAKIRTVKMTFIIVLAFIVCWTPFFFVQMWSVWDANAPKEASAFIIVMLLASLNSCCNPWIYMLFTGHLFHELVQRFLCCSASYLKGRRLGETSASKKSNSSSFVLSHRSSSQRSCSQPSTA

[1] = system: OT, V1a, V1b, V2 receptors; settings: cited from earlier work
[2] = system: OT, V1a, V1b, V2 receptors; settings: cited from earlier work; remark: listed apart in the source
[3] = system: OT, V1a, V1b, V2 receptors; settings: cited from earlier work; remark: listed apart in the source
rat OTR = settings: read-out: Ki at rat OTR; ref Chini et al.([38]); cited from earlier work
rat V1bR = settings: read-out: Ki at rat V1bR; ref Chini et al.([38]); cited from earlier work
human V2R = settings: read-out: Ki at human V2R; ref Chini et al.([38]); cited from earlier work
mouse V2R = settings: read-out: Ki at mouse V2R; ref Chini et al.([38]); cited from earlier work
rat V1aR = settings: read-out: Ki at rat V1aR; ref Chini et al.([38]); cited from earlier work
human V1aR = settings: read-out: Ki at human V1aR, cited from earlier work
human V1bR = settings: read-out: Ki at human V1bR; ref Chini et al.([38]); cited from earlier work
[4] = Human serum stability assay; assay type: in vitro ADME
How it was run: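 Peptides were spiked into human serum. Aliquots were withdrawn at 1, 2, 3, 4, 12, 24 and 48 h and analysed by RP-HPLC and LCMS.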

[5] = human, ref [37], [38], [41], [48], [49], [63], [96]–[99]
[6] = mouse, ref [37], [38], [41], [48], [49], [63], [96]–[99]
[7] = rat, ref [37], [38], [41], [48], [49], [63], [96]–[99]

Compound: dDAVP
- Ki (rat V2R): 0.3 nM

Compound: CCN(Cc1cccnc1)C(=O)c1ccc(Cl)c(C2(C)C(=O)N(Cc3ccc(OC)cc3OC)c3ccc(Cl)cc32)c1 (stereo not shown) [SSR126768]
- Ki (human OTR): 0.9 nM

Compound: [Thr4,Gly7]-OT [T4G7-OT]
- Selectivity [1, 5]: OT preference
- Selectivity [2, 6]: OT selective
- Selectivity [3, 7]: OT selective
- Ki (rat OTR): 1 nM

Compound: d[Leu4, Lys8]-VP
- Ki (rat V1bR): 1.2 nM

Compound: Atosiban
- Selectivity [1, 5]: V1a preference
- Selectivity [2, 6]: OT selective
- Selectivity [3, 7]: unselective

Compound: CCOc1ccc2c(c1)C1(CCC(OCCN3CCOCC3)CC1)C(=O)N2S(=O)(=O)c1ccc(C(=O)NC(C)(C)C)cc1OC (stereo not shown) [SR121463]
- Ki (human V2R): 4.1 nM
- Ki (rat V2R): 1.5 nM
- Ki (mouse V2R): 11.2 nM

Compound: COc1ccc(S(=O)(=O)N2c3ccc(Cl)cc3[C@](O)(c3ccccc3Cl)[C@@H]2C(=O)N2CCC[C@H]2C(N)=O)cc1OC [SR49049]
- Ki (rat V1aR): 2.2 nM

Compound: [Phe2,Ile3,Hgn4,Orn(iPr)8]-VP [FE 202158]
- Ki (human V1aR; selective agonist, ref [100], [101]): 4.4 nM

Compound: d[Cha4]-AVP
- Selectivity [1, 5]: V1b selective
- Selectivity [3, 7]: unselective
- Ki (human V1bR): 1.2 nM

Compound: d(CH2)5[Tyr(Me)2]-AVP
- Ki (rat V1aR): 0.7 nM

- half-life [4]: 12 h
Compound: CC[C@H](C)[C@@H]1NC(=O)[C@H](Cc2ccc(O)cc2)NC(=O)[C@@H](N)CSSC[C@@H](C(=O)N2CCC[C@H]2C(=O)N[C@@H](CC(C)C)C(=O)NCC(N)=O)NC(=O)[C@H](CC(N)=O)NC(=O)[C@H](CCC(N)=O)NC1=O [OT, Oxytocin]

Compound: d(CH2)5[D-Ile2,Ile4,Tyr9]-AVP
- Ki (human V1aR; ref Chini et al.([38])): 3.7 nM

Compound: [Hmp1,Phe2,Ile3,Hgn4,Dab8]-VP [F-180]
- Selectivity [1, 5]: V1a preference
- Selectivity [3, 7]: unselective
- Ki (human V1aR; ref Chini et al.([38])): 11.7 nM

Compound: N=C(N)NCCC[C@H](NC(=O)[C@@H]1CCCN1C(=O)[C@@H]1CSSC[C@H](N)C(=O)N[C@@H](Cc2ccc(O)cc2)C(=O)N[C@@H](Cc2ccccc2)C(=O)N[C@@H](CCC(N)=O)C(=O)N[C@@H](CC(N)=O)C(=O)N1)C(=O)NCC(N)=O [AVP, arginine-vasopressin]
- Selectivity [1]: unselective
- Selectivity [2]: unselective
- Selectivity [3]: unselective

Compound: COc1ccc(S(=O)(=O)N2c3ccc(Cl)cc3[C@](O)(c3ccccc3Cl)[C@@H]2C(=O)N2CCC[C@H]2C(N)=O)cc1OC [SR49059]
- Ki (human V1aR; ref Chini et al.([38])): 0.9 nM
